Laboratory results reported in PubChem BioAssay.
Activity calls are given as the source filed them.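 How the source made its calls, unless noted: active means a full or partial loss of lipid-probe fluorescence in the fish gall bladder, intestine or both, judged by eye; inactive means no fluorescence loss, or compound toxic to the fish.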

Legend:
[1] = inhibitors of TNFa-induced NFkB p65 translocation, primary screen, imaging, HUVEC, MLSMR starter and 10KST1 sets (AID 438;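 active means inhibition above 20% together with a positive visual image hit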;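 further: compound added about 3h40 before a 20 min TNFalpha stimulation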;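 on inhibition: signal is the nuclear over cytoplasmic p65 intensity ratio per well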); settings: HUVEC TNFa-induced p65 nuclear translocation; cell count: measured here: nuclei count (cytotoxicity indicator), at 2.08 µM; inhibition: at 2 µM, stronger effect = higher value, 0% TNFa-plus-vehicle, 100% no-TNFa wells
[2] = inhibitors of mutant huntingtin aggregation, primary screen, imaging, exon1htt(103Q)mCFP cells, high-content imaging (AID 483;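 active means visual image review flags a hit and inhibition of aggregation exceeds 20%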;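 further: compound exposure lasted 3 days before fixation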;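 on nuclei count: percent of the per-plate median nuclei count of sample wells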); settings: exon1htt(103Q)mCFP cell line, aggregate imaging, at 2 µM; inhibition of aggregation: stronger effect = higher value; nuclei count: measured here: cell count, toxicity
[3] = inhibitors of E-selectin induction by TNFa, primary screen, imaging, HUVEC, immunofluorescence, MLSMR starter and 10KST1 sets (AID 487;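 active means visually confirmed hit in the image check and inhibition above 20%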;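 on inhibition: signal is fraction of cell area covered by stained E-selectin grains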;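 on nuclei count: 100% = median nuclei count of all wells on the same plate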); settings: HUVEC TNFalpha-induced E-selectin immunofluorescence imaging, at 2 µM; inhibition: stronger effect = higher value; nuclei count: measured here: cell number, toxicity
[4] = target: Voltage-gated potassium channel subunit beta-2 (Rattus norvegicus) (UniProt P62483); assay: KvBeta enzyme negative modulators, primary screen, biochemical, NADPH fluorescence (AID 622;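 active means fluorescence slope higher than the sample average by over 3 SD, cut at about -0.22 in these data, passing the limit was not always enough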;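 further: slope of raw intensity against log time taken from 70 to 1610 s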); settings: recombinant KvBeta, 4-cyanobenzaldehyde reduction, at 10 µM, stronger effect = higher value
Voltage-gated potassium channel subunit beta-2 (Rattus norvegicus), sequence (P62483 whole entry, looked up): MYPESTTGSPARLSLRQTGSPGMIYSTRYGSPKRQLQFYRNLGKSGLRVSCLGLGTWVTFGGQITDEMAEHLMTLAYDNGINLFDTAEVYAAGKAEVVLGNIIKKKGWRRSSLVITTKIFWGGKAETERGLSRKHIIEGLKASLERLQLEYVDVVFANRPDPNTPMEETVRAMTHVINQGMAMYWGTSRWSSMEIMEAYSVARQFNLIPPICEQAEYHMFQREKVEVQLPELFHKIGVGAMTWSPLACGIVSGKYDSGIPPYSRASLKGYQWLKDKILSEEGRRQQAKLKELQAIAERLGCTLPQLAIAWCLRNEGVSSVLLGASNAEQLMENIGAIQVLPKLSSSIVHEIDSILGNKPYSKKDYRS

[5] = target: Voltage-gated potassium channel subunit beta-2 (Rattus norvegicus) (UniProt P62483); assay: KvBeta positive modulators, primary screen, biochemical, NADPH fluorescence (AID 623;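 active means NADPH fluorescence slope more negative than the mean of all samples by about 3 SD, 99.7% confidence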;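 further: fluorescence intensity change per second fitted from 20 to 320 s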); settings: Recombinant KvBeta, NADPH fluorescence decrease slope, 10 min; at 10 µM; stronger effect = lower value
[6] = target: Alpha-2C adrenergic receptor (Homo sapiens) (UniProt P18825); assay: modulators of alpha2C/GIRK thallium flux, primary screen, cell-based, HEK293 alpha2C/GIRK1/2 (AID 624;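 active means fluorescence slope after compound addition differing from the mean of all screened samples at 99.7% confidence, in either direction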;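 further: slope of fluorescence ratio to pre-addition baseline per second over 15 to 24 s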); settings: thallium flux BTC fluorescence, at 10 µM, actives lie on both sides
Alpha-2C adrenergic receptor (Homo sapiens), sequence (P18825 whole entry, looked up): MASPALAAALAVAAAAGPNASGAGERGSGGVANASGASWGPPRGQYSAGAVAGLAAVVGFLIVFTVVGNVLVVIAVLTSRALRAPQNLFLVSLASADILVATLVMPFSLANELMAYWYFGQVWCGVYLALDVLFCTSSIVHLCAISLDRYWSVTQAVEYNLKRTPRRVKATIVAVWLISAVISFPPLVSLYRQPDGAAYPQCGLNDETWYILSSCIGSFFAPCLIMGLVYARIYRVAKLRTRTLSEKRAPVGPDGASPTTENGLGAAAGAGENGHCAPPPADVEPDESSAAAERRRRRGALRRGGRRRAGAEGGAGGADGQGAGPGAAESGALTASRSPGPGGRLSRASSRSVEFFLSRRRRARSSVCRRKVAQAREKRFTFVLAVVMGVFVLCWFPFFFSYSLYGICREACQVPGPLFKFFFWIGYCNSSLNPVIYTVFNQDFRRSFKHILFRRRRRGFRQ

[7] = inhibitors of larval lipid processing in zebrafish, primary screen, whole organism, PED6 fluorescence, gall bladder and intestine (AID 686); settings: Zebrafish larvae PED6 lipid processing, fluorescence scoring; screened at 20 µM (by protocol);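 further: larvae 5 to 7 days old with five fish per well; signal comes from phospholipase A2 cleavage of quenched PED6 carried via bile; overnight exposure to compound and PED6 before scoring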
Summary of the method: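 Test system – live zebrafish larvae aged 5-7 days, whole organism · Buffer or medium – E3 fish medium · Reagent – quenched phospholipase substrate PED6, 100 nM final, ingested by larvae · Doses – 20 µM single dose · Incubation – overnight compound and PED6 incubation · Technique – visual fluorescence microscopy scoring of gall bladder, gut · Read-out basis – visual per-well fluorescence inhibition score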

[8] = inhibitors of Sendai virus-induced IRF3 signaling, primary screen, TLR/RLR signaling modifier project, cell-based, Sendai virus stimulus, luciferase, 10K MLSCN set (AID 602276;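 active means inhibition at or above 50% at 10 µM; inactive means inhibition below 50%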;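 further: firefly luciferase from ISG56 promoter only with Renilla not read in this screen; 0% = Sendai virus plus DMSO and 100% = medium plus DMSO without virus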); settings: HEK293 RL24 IRF3 luciferase reporter, at 10 µM, stronger effect = higher value
[9] = inhibitors of poly I:C-induced TLR3 signaling, primary screen, cell-based, poly I:C stimulus, luciferase, 10K MLSCN set (AID 602277;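 active means inhibition of the reporter signal at or above 50%; inactive means inhibition below 50%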); settings: HEK293-TLR3 RL24 IRF3 luciferase reporter, at 10 µM, stronger effect = higher value

Row | Compound | cell count [1] | inhibition [1] | inhibition of aggregation [2] | nuclei count [2] [%] | inhibition [3] | nuclei count [3] [%] | fluorescence slope [4] | NADPH fluorescence slope [5] | slope [6] | outcome [7] | inhibition [8] | inhibition [9]
1 | COc1ccccc1NC(=O)N(Cc1ccco1)Cc1cc2c(C)ccc(C)c2[nH]c1=O | 722 | -11.9% (inactive) | 2.5% (inactive) | 98.7 | -13.2% (inactive) | 100 | -0.463 (inactive) | -4.7e-05 (inactive) | 0.00639 (inactive) | inactive | 12.5% (inactive) | 5.06% (inactive)
2 | O=C(Nc1ccc2oc(=O)ccc2c1)c1cccnc1 | 423 | 7.5% (inactive) | 4% (inactive) | 90.8 | 1.2% (inactive) | 91.9 | -0.434 (inactive) | -8.3e-06 (inactive) | 0.00437 (inactive) | inactive | 6.9% (inactive) | 0.246% (inactive)
3 | Nc1cc(N)nc(SCc2ccccc2)n1 | 371 | 1.1% (inactive) | 6.6% (inactive) | 103 | -26.1% (inactive) | 108 | -0.499 (inactive) | 1.3e-05 (inactive) | 0.00402 (inactive) | inactive | -47.8% (inactive) | -101% (inactive)
4 | Cc1cc(C(=O)COc2cccc3cccnc23)c(C)n1C | 703 | 1.8% (inactive) | -22.3% (inactive) | 107 | -154% (inactive) | 117 | -0.327 (inactive) | -1.7e-05 (inactive) | 0.00438 (inactive) | inactive | -44.6% (inactive) | -68% (inactive)
5 | Cc1ccc(S(=O)(=O)N2CCN(C(=O)N3CCOCC3)C2c2ccc(N(C)C)cc2)cc1 (stereo unspecified) | 377 | -0.5% (inactive) | 0.7% (inactive) | 98 | -44.5% (inactive) | 121 | -0.419 (inactive) | -5.2e-05 (inactive) | 0.00452 (inactive) | inactive | 12.8% (inactive) | 8.2% (inactive)
6 | COCCNC(=O)C(c1ccc(C)o1)N(Cc1cccs1)C(=O)c1snc(C(N)=O)c1N (stereo unspecified) | 387 | 3.5% (inactive) | 6.6% (inactive) | 96.3 | -93.7% (inactive) | 117 | -0.379 (inactive) | -4.3e-05 (inactive) | 0.00484 (inactive) | inactive | -13.8% (inactive) | -11.9% (inactive)
7 | CSc1ccc(-c2cc(=O)c3ccccc3o2)cc1 | 620 | -10.5% (inactive) | -54.9% (inactive) | 8.7 | -108% (inactive) | 139 | -0.00698 (active) | 1.2e-05 (inactive) | 0.00442 (inactive) | inactive | -21% (inactive) | -41.6% (inactive)
8 | Cc1ccc(Nc2nc(N)nc(CN3CCN(Cc4ccc5c(c4)OCO5)CC3)n2)cc1 | 385 | 4.6% (inactive) | 54.3% (active) | 91.6 | -82.2% (inactive) | 102 | -0.367 (inactive) | -4.6e-05 (inactive) | 0.00487 (inactive) | inactive | 1.9% (inactive) | 7.26% (inactive)
9 | O=C(Nc1ccc2c(c1)OCO2)N1CCN(c2ncccn2)CC1 | 342 | 10.3% (inactive) | -5.6% (inactive) | 107 | -38.9% (inactive) | 118 | -0.421 (inactive) | -3.9e-06 (inactive) | 0.00535 (inactive) | inactive | -23.4% (inactive) | -41.5% (inactive)
10 | COc1ccccc1CC(=O)NCC1CCCO1 (stereo unspecified) | 346 | -15.9% (inactive) | 8.9% (inactive) | 107 | -2.8% (inactive) | 130 | -0.329 (inactive) | -4.4e-05 (inactive) | 0.00554 (inactive) | inactive | 11.5% (inactive) | 17.7% (inactive)
11 | CN(C)c1nc(Oc2ccc(N)cc2)nc(N(C)C)n1 | 362 | 2.1% (inactive) | 15.5% (inactive) | 94.2 | 27% (inactive) | 92 | -0.379 (inactive) | -7.9e-05 (inactive) | 0.00462 (inactive) | inactive | -1.54% (inactive) | -2.53% (inactive)
12 | Cc1oc2c(c1C(=O)NCc1ccccc1)CCCC2 | 437 | 1.3% (inactive) | -13.6% (inactive) | 108 | 4.8% (inactive) | 130 | -0.464 (inactive) | -4.8e-05 (inactive) | 0.00391 (inactive) | inactive | 9.63% (inactive) | 4.5% (inactive)
13 | Cc1cccc(N(CC(=O)N2CCCC2)S(=O)(=O)c2ccccc2)c1C | 288 | -2.3% (inactive) | 23.9% (inactive) | 87.6 | -156% (inactive) | 98.1 | -0.423 (inactive) | -4.5e-05 (inactive) | 0.00511 (inactive) | inactive | -11.4% (inactive) | -6.79% (inactive)
